Test results reported in ChEMBL document CHEMBL1146656, “The monoethyl ester of meconic acid is an active site inhibitor of HCV NS5B RNA-dependent RNA polymerase” (Bioorg Med Chem Lett, 2004).

Key:
[1] = target: T1, RNA-directed RNA polymerase (Hepacivirus hominis, UniProt O39930); experiment: Inhibitory potency of compound in presence of Mg2+ ion against NS5B HCV polymerase
Method in brief: (§1)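 NS5B with C-terminal 55-residue truncation (ΔC55), expressed in E. coli and purified; 5 nM enzyme in 20 mM Tris/HCl pH 7.5, 0.05% Triton X-100, 2% glycerol, 50 mM NaCl, 1 mM DTT, 5 mM MgCl2. Enzyme preincubated 20 min at 23 °C with poly(rA)/oligo(rU) (20 µg/mL final). Started with 10 µM 3H-UTP, 30 min at 23 °C. Acid-insoluble radioactivity measured; IC50 from three-parameter logistic fit; mean of 2–4 experiments.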

[2] = target: T1, RNA-directed RNA polymerase; experiment: Inhibitory potency of compound in presence of Mn2+ ion against NS5B HCV polymerase
[3] = target: T1, RNA-directed RNA polymerase; experiment: Inhibitory potency against NS5B HCV polymerase
Method in brief: as §1, with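 “NS5BΔC55 (C-terminal” for “NS5B with C-terminal”, “truncation)” for “truncation (ΔC55),”, “purified to homogeneity, used at” for “purified;”, “nM” for “nM enzyme”, “counted.” for “measured;”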

Hepatitis C virus = experiment: Tested for inhibition of HCV RNA replication in a cell-basedassay; No significant inhibition; assay type: functional, organism-based, Hepacivirus hominis
[4] = target: T1, RNA-directed RNA polymerase; experiment: Ability of compound to displace [3H]-DKA from NS5B HCV polymerase by 50%

T1 sequence (O39930 whole entry, the tested form may be a part): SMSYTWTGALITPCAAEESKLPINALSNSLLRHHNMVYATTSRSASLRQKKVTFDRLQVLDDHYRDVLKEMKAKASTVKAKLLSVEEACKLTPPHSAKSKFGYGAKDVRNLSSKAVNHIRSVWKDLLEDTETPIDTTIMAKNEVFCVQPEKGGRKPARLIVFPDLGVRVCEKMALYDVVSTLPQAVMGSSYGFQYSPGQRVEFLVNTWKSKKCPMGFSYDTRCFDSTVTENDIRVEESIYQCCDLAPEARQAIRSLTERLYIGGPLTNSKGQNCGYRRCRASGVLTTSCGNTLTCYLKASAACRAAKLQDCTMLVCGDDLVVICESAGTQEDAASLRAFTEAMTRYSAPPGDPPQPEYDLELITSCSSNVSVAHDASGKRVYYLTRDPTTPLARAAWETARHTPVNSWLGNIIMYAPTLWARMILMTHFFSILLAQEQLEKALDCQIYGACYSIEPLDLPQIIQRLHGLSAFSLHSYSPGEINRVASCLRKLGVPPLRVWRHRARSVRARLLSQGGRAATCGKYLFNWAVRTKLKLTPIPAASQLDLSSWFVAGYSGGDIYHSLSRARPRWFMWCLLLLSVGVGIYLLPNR

Compound | IC50 [1] [µM] | IC50 [2] [µM] | IC50 [3] [µM] | EC50 (Hepatitis C virus) [µM] | DC50 [4] [µM]
O=C(O)c1cc(=O)c(O)c(C(=O)O)o1 | > 100 | 18 | > 100 | 50 | –
O=C(O)c1oc2ccccc2c(=O)c1O | 23 | 1.9 | – | > 50 | –
CCOC(=O)c1cc(=O)c(O)c(C(=O)OCC)o1 | > 100 | 4 | > 100 | > 50 | –
CCN(CC)C(=O)c1cc(=O)c(O)c(C(=O)O)o1 | – | – | > 100 | > 50 | –
CCNC(=O)c1cc(=O)c(O)c(C(=O)O)o1 | – | – | 24 | > 50 | –
CCOC(=O)c1cc(=O)c(O)co1 | – | – | > 100 | > 50 | –
O=C(O)c1occc(=O)c1O | – | – | 51 | > 50 | –
O=C(O)c1oc(COCc2ccccc2)cc(=O)c1O | – | – | > 100 | > 50 | –
CCOCc1cc(=O)c(O)c(C(=O)O)o1 | 16.2 | 0.8 | 16.2 | > 50 | –
CCOC(=O)c1cc(=O)c(O)c(C(=O)O)o1 | 2.25 | 0.165 | 2.25 | > 50 | 1.2
CC(C)(C)OC(=O)c1cc(=O)c(O)c(C(=O)O)o1 | – | – | 36 | > 50 | –
COC(=O)c1oc(C(=O)O)cc(=O)c1O | – | – | > 100 | > 50 | –
O=C(O)C(=O)/C=C(\O)c1ccccc1 | – | – | – | > 50 | 0.3
